Compound activity deposited in PubChem BioAssay by Columbia University Molecular Screening Center.
The sample as a whole holds a higher share of hits than the screen did.
INS promoter act – activators of insulin promoter-driven GFP, primary screen, imaging, TRM-6 cells, eGFP reporter, cell count; plate-scaled: unstimulated 0, stimulated control 100; activation, % at 2 µM; 0.81% of 130,000 active; AID 1296, 2008;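 active means activation at 2 µM above a set limit, confirmed on inspection of the cell images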;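 further: share of cells whose green reporter signal exceeds an intensity cutoff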
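System – human fetal islet-derived TRM-6 cells with tamoxifen-inducible insulin promoter–eGFP reporter · Amount – 1,000 cells per well · Schedule – overnight tamoxifen, then two-day compound incubation at 37 °C · Detection – high-content imaging of fixed cells with Hoechst nuclear stain · Read-out – percent cells above green-intensity threshold, converted to percent activation versus plate controls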
Hits are given with their value; – = inactive.

SMILES	INS promoter act
CC(C)OC(=S)N/C(=N\S(=O)(=O)c1ccccc1)c1ccccc1	–
Cc1ccc(SC(C)C(=O)NCC(C)C)cc1 (stereo not drawn)	518.8
CCCC(=O)C1=C(O)C(C(=O)OC)C(C)(C)CC1=Nc1cccc2ccccc12 (stereo not drawn)	–
O=[N+]([O-])c1ccc(-n2cccc2/C=N/Nc2nc(N3CCCCC3)nc(N3CCCCC3)n2)cc1	–
CCc1cccc(NC(=O)CCSCCC(=O)Nc2cccc(CC)c2)c1	89.7
COC(=O)c1ccsc1-n1cc(C#N)c(=O)n(C)c1=O	–
Cc1ccc(CNC(=O)C(Cc2ccccc2)NS(=O)(=O)c2cccs2)cc1 (stereo not drawn)	96.4
CCCNC(=O)c1ccc(CN2CCOCC2)cc1	294.7
O=C(N/N=C\c1ccc(-c2ccc([N+](=O)[O-])cc2)o1)c1ccc2c(c1)OCO2	–
Cc1ccccc1CN1CCN(CC2CC3C=CC2C3)CC1 (stereo not drawn)	–
CCOC(=O)c1ccccc1NC(=O)CSc1ccccc1	–
Cc1ccc(S(=O)(=O)CCC(=O)OC(C)C(=O)c2c(C)[nH]c3ccccc23)cc1 (stereo not drawn)	–
Cc1cc(C)c(S(=O)(=O)c2ccccc2Cl)c(Cl)n1	–
CCOC(=O)C1CCCN(C(=O)c2cccs2)C1 (stereo not drawn)	–
CSc1ccc(S(=O)(=O)Nc2c(C)cccc2C)cc1	–
CCOC(=O)/C(C#N)=C\c1ccc(OCC(=O)Nc2ccc(C)cc2C)c(OC)c1	–
O=C(CCc1ccc(S(=O)(=O)NCCc2ccccc2)cc1)N1CCN(Cc2ccc3c(c2)OCO3)CC1	–
O=C(Nc1ccccc1C(=O)N1CCCC1)C1COc2ccccc2O1 (stereo not drawn)	–
Fc1ccc(CNc2nc(-c3ccccc3)nc3ccccc23)cc1	–
CC(=O)N(CC1CCCO1)c1nnc(-c2ccccn2)s1 (stereo not drawn)	–
CCCn1ncc([C@@H]2C[C@H]3CN(Cc4cccc(Cl)c4)C(=O)[C@]34CCCN24)c1C	–
Cc1cccc(CC2CC(=O)N(c3ncccn3)C2=O)c1 (stereo not drawn)	–
COc1ccc(C(C)NC(=O)c2ccccc2)cc1 (stereo not drawn)	–
CN(C)S(=O)(=O)c1ccc(NC(=O)COC(=O)C2COc3ccccc3O2)cc1 (stereo not drawn)	–
CCOC(=O)c1ccc(N2C(=O)c3n[nH]c(-c4ccco4)c3C2c2cccc([N+](=O)[O-])c2)cc1 (stereo not drawn)	–
SMILES	INS promoter act
Cc1ccc(-c2noc(CCCC(=O)Nc3cccnc3)n2)cc1	–
COc1ccc2nc(NC(=O)c3cccnc3SC)sc2c1	–
N#Cc1c(NCCCO)nc(-c2ccccc2)c2c1CCCC2	–
COc1ccc(-c2cn3ccc4ccccc4c3n2)cc1	–
Cc1ccccc1C(=O)NC1CCN(Cc2nnnn2C2CCCC2)CC1	–
COc1ccc(-c2nc(CN(CC3CCC(=O)N3)C(C)C)c(C)o2)c(C)c1C (stereo not drawn)	–
COCCNC(=O)C(=O)NNC(=O)c1ccccc1OC	–
Cc1ccc(C(=O)COC(=O)CNC(=O)C(c2ccccc2)c2ccccc2)cc1[N+](=O)[O-]	–
COc1ccccc1OC1=NS(=O)(=O)c2ccccc21	–
COc1ccc(C(=O)Nc2nc(C)cs2)cc1S(=O)(=O)N1CCCC1	221
COc1ccc(OC)c(N/C(C)=C/C(=O)c2ccc(C)o2)c1	–
CCCc1cc(=O)[nH]c(SCc2cccnc2)n1	–
Cc1ccsc1C=C1C(=O)c2ccccc2C1=O	312.5
O=C1C(=O)N(CCN2CCOCC2)C(c2ccncc2)/C1=C(/O)c1ccc2c(c1)OCO2 (stereo not drawn)	–
Cn1c(-c2ccccc2O)cc2ccccc21	–
CC(C)(C)c1ccc(NC(=O)COC(=O)CCN2C(=O)c3cccc([N+](=O)[O-])c3C2=O)cc1	–
O=C(Nc1ccccc1O)c1cccc(S(=O)(=O)N2CCOCC2)c1	462.5
Cc1oc(C(=O)O)cc1COc1ccc2c3c(c(=O)oc2c1)CCC3	–
CC(C)NC(=O)NC(=O)COC(=O)/C=C/c1ccccc1[N+](=O)[O-]	–
O=C(CCC(=O)N(c1ccc(F)cc1)C(C(=O)NC1CCCC1)c1ccncc1)Nc1cccnc1 (stereo not drawn)	–
O=S(=O)(/N=C(/Nc1ccccn1)c1ccccc1)c1ccccc1	196.4
Cc1nnc2c(Oc3ccccc3)nc3ccccc3n12	131
C=CCC(C=C)S(=O)(=O)c1ccc(C)cc1 (stereo not drawn)	–
CCOc1ccc(-n2cc(C(=O)N3CCCCCC3)c3cc(OC)c(OC)cc3c2=O)cc1	–
COc1ccc2c(-c3ccccc3)cc(SCC(=O)N(C)C)nc2c1	–
SMILES	INS promoter act
COc1cc2c(cc1OC)C(C(=O)Nc1ccccc1N1CCN(C)CC1)C1c3ccccc3CCN1C2=O (stereo not drawn)	355.0
O=C1CC(C2CCCO2)C(=O)N1c1ccccc1 (stereo not drawn)	–
CNS(=O)(=O)c1ccc(OC)c(-c2nnc3c4ccccc4c(C)nn23)c1	–
CC12CCC(C(=O)Nc3ccccc3N3CCOCC3)(CC1=O)C2(C)C (stereo not drawn)	–
COCCCNC(=S)NC1CC2CCCC(C1)N2Cc1ccco1 (stereo not drawn)	–
COc1ccc(NC(=O)C(CCS(C)(=O)=O)N2C(=O)c3ccccc3C2=O)cc1 (stereo not drawn)	–
Cc1sc(NC(=O)CN2CCOCC2)c(C(=O)c2ccccc2)c1C	75
COc1ccc(Nc2nc(NC(C)(C)C)nc(N3CCOCC3)n2)c(OC)c1	–
O=C(Nc1cccc([N+](=O)[O-])c1)c1ccc2c(c1)OCCO2	–
CCOc1ccccc1C(=O)n1nc(C)cc1C	–
CCOC(=O)CC(C)(C)/C(C)=N/Nc1ccc([N+](=O)[O-])cc1[N+](=O)[O-]	–
Cn1cccc1/C=C(/C#N)c1ccc(F)cc1	438.5
CCN(CC)CC(=O)Nc1ccccc1SCC(=O)Nc1ccsc1C(=O)OC	–
Cc1ccc(N2CCN(c3ccc(NC(=O)CCC(=O)O)cc3)CC2)cc1	–
Cc1cccc(C)c1OC(=O)CSc1nnc(-c2ccccc2O)o1	–
CC(C)c1ccc(-c2nnn(Cc3nc4ccccc4s3)n2)cc1	–
Cc1ccc(N/C=C(/C#N)c2ccsc2)cc1C	–
CN(C)S(=O)(=O)c1ccc2oc(SCC(N)=O)nc2c1	–
COCCCNC(=O)C1CC(=O)N(Cc2ccc(OC)cc2)C1 (stereo not drawn)	–
COc1cc2c(cc1NC(=O)COc1ccc3ccccc3c1)oc1ccccc12	–
O=[N+]([O-])c1ccc(N/N=C/c2sc(N3CCOCC3)nc2-c2ccccc2)c(S(=O)(=O)Nc2ccc(Cl)cc2)c1	488.2
Cn1nc(C(=O)NCc2ccc(F)cc2)c2ccccc2c1=O	–
CCN(CC)c1ccc(C=C2C(=O)OC(c3ccccc3)OC2=O)cc1 (stereo not drawn)	312
COCCCNC(=O)CN1C(=O)c2ccccc2C1=O	–
CCCCOC(=O)CNc1n[nH]c(=S)[nH]c1=O	–
CCc1nnc(NC(=O)C2COc3ccccc3O2)s1 (stereo not drawn)	–
COc1cc(S(=O)(=O)Nc2cccc(C)c2)ccc1NC(=O)c1cccnc1	–
CN(C)C=Nc1nonc1-c1ncn[nH]1	–
COc1ccc(S(=O)(=O)N[C@@H](C)C(=O)OCC(=O)Nc2cc3oc4ccccc4c3cc2OC)cc1	–
CC(C)NC(=O)CCCc1c[nH]c2ccccc12	–
